Most compounds without a hit are left out; they make up all but 2.4% or so of the library.
Env fusion inh: blocks HIV Env-driven cell-cell fusion; inhibition, % at 12.3 µM; HeLa-JRFL Env/CEM21 cell fusion, luciferase; hit rate 1.1% among 360,000;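 active = mean replicate inhibition score of at least 50 and every replicate individually at or above 50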;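 note: 0% = plate neutral controls and 100% = maraviroc near 300 nM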
GSIS activator: GLuc luminescence reporter in INS-1E cells, primary screen for activators of glucose-dependent secretion of insulin | INS-1E GLuc reporter insulin secretion, 2-3 h | AID 743287 | hit rate 0.61% among 370,000 | activation, % at 16.6 µM;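 active = lowest replicate activation of at least 40%, so every replicate reaches that level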;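 note: 0% = median of neutral control wells and 100% = median of IBMX positive control wells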
Cneo AK release: Cryptococcus neoformans lysis via adenylate kinase release. hit rate 0.2% among 360,000. AID 651654. C. neoformans lysis, adenylate kinase release luminescence, 4 h; normalised: neutral wells 0, clomiphene wells 100. lysis activity, % at 15 µM;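 active = mean lysis activity across replicates of at least 80%, whatever share of replicates individually reach that level; inactive = mean lysis activity below 80%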
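Test system: log-phase Cryptococcus neoformans yeast cells. Input: 5 × 10^6 yeast cells/mL. Medium: fresh YPD growth medium. Doses: single dose. Incubation: static 4 h at 37 °C with compound, 1 h detection. Measured by: luminescent adenylate kinase detection reagent. Read-out: signal increase indicating cell lysis. Benchmarks: Clomiphene.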
dFosB activator: mouse delta FosB homodimer activation; activation, % at 25 µM; P13346; purified delta FosB, TAMRA-CDK5 oligo fluorescence polarization; percent of positive-control signal above neutral wells; hit rate 0.99% among 340,000; AID 493131;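 active = mean activation above about 17%, with every replicate also reaching it, limit read from the data, passing the limit was not always enough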
Target sequence (P13346 whole entry, looked up): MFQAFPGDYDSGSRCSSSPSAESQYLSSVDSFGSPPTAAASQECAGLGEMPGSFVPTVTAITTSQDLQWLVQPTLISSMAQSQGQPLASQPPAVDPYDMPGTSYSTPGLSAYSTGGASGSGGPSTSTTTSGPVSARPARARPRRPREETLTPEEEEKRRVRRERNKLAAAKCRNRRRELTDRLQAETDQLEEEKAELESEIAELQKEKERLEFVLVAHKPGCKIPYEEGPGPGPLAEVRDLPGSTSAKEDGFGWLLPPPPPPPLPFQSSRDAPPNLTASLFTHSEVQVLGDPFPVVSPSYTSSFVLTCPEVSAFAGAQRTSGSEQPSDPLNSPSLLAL
miR-122 sensor: inhibitors of miR-122 in Huh7 cells. activation (reporter increase), % at 12.5 µM. Huh7 miR-122 Renilla luciferase sensor, 48 h; neutral wells = 0, positive control = 100. hit rate 0.3% among 340,000;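 active = mean replicate activation score at least 90 and every replicate individually at or above 90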;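 note: higher luciferase means less miR-122 activity so hits act as miR-122 inhibitors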
Rtt109 HAT inh: blocks Candida albicans Rtt109/Vps75 acetyltransferase activity; Q5AAJ8; purified Rtt109/Vps75, ThioGlo CoA-SH fluorescence, 4 h; inhibition, % at 34.9 µM; hit rate 0.16% among 330,000;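 active = inhibition of at least 50% in every replicate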
The depositor's hits bear a star; ? = inconclusive; . = not tested or not shown; ! = not active in a repeat; [ ] = dose if it differs, or a comment.

SMILES	Env fusion inh	GSIS activator	Cneo AK release	dFosB activator	miR-122 sensor	Rtt109 HAT inh
CCNC(=O)Nc1ccc2c(c1)C(=O)N(C)[C@H]1CC[C@H](CC(=O)N[C@@H](C)c3ccccc3)O[C@H]1CO2	3[16.7 µM]	0	91*	.	.	.
COC(=O)N(C)C[C@@H]1OCc2ccccc2-c2c(n(C)c3ccccc23)C(=O)N([C@H](C)CO)C[C@@H]1C	66*!	-7	2	.	3	.
O=C1c2ccccc2NC(c2ccccn2)N1c1ccc(Cl)cc1 (stereo not given)	.	62*	1	-5	3	1
COCCn1c(=S)[nH]c2sc3c(c2c1=O)CCCC3	2	45*	0	-9	3	1
S=c1nc(-c2ccccc2)[nH]c2ccccc12	5	0	4	-1	16	2
COc1cc2ccccc2cc1C(=O)Nc1ccc(Br)cn1	-111	-1	-1	4	2	59*
COc1ccc(S(=O)(=O)N2C[C@H](O)COC[C@H]3O[C@H](CC(=O)NCc4ccc(Cl)c(Cl)c4)CC[C@@H]32)cc1	13[16.7 µM]	-9	0	.	-5[16.7 µM]	.
COc1ccc(CNC(=O)c2nc(S(=O)(=O)Cc3ccccc3)ncc2Cl)cc1	31	59*	-2	-14	-2	?
C[C@@H]1CN([C@H](C)CO)C(=O)c2cc(NC(=O)Nc3ccc4c(c3)OCO4)ccc2O[C@H]1CN(C)Cc1ccc(Oc2ccccc2)cc1	7[16.7 µM]	-7	3	.	-4[16.7 µM]	.
O=C(c1cccc(C(F)(F)F)c1)N1CCc2c([nH]c3ccccc23)C1C(F)(F)F (stereo not given)	86*	-19	.	-3	.	4
CC(Nc1nc(-c2ccc(F)cc2)cs1)c1nc2cc(Cl)c(N3CCCCC3)cc2n1CCCO (stereo not given)	78*	8	0	-7	-3	-7
CC(=O)c1ccc(NC(=O)Cn2cnc(S(=O)(=O)N3CCOCC3)c2)cc1	-4	-1	6	3	0	-13
Cc1cc(N2CCN(c3cccc(C(F)(F)F)c3)CC2)n2ncnc2n1	.	2	-1	-1	-3	-2
COc1ccc(S(=O)(=O)N[C@@H]2C=C[C@@H](CC(=O)N3CCN(c4ccccc4)CC3)O[C@@H]2CO)cc1	0[16.7 µM]	-2	2	.	.	.
CCOc1ccc(CCNC(=O)CSc2cc(=O)n(C)c3ccccc23)cc1OCC	10	57*	-1	-12	14	-14
O=C(NCC(F)(F)F)[C@@H]1c2ccccc2C(=O)N(CC23CC4CC(CC(C4)C2)C3)[C@H]1c1ccc(CO)cc1	74*[16.7 µM]	.	40	.	.	.
CS(=O)(=O)N1C[C@@H]2C(c3ccccc3)[C@H](C1)N2Cc1ccc(F)cc1 (stereo not given in full)	.	11	.	.	.	.
O=[N+]([O-])c1ccccc1Sc1nccn1Cc1ccccc1	-31	54*	0	-5	-2	0
CN(C)C(=O)C[C@@H]1C[C@H]2c3cc(NS(=O)(=O)c4ccc(F)cc4)ccc3O[C@H]2[C@H](CO)O1	90*[16.7 µM]	-2	-2	.	3[16.7 µM]	.
CCOc1ccccc1NS(=O)(=O)c1ccc(-c2cnc(C3CC3)o2)cc1	10	15	0	-2	127*	30
O=C(CN1CCOCC1)N[C@H]1CC[C@H](CCn2cc(C3CCCC3)nn2)O[C@@H]1CO	.	-3	.	.	.	.
CN(C)c1ccc2c(c1)[C@H]1C[C@H](CC(=O)NCc3cccc(F)c3)O[C@@H](CO)[C@H]1O2	-20[16.7 µM]	-12	-5	.	7[16.7 µM]	.
CCCCCCCCCCOC(=O)Cn1c(COc2ccc(Cl)cc2)[n+](C)c2ccccc21	24	207*	15	-118	.	-4

Screening data: PubChem BioAssay, Broad Institute
